# Experiments:
# [1] = biological target: 5-hydroxytryptamine receptor 2A (Homo sapiens, UniProt P28223); assay: Binding affinity towards human cloned 5-hydroxytryptamine receptor 2A in HEK293 cells, using [3H]ketanserin as radioligand.; format: cell-based
# Outline: (§1)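 Competition binding at human cloned receptors expressed in HEK 293 cells. Radioligands: [3H]ketanserin for 5-HT2A, [3H]5-HT for 5-HT2B, [3H]mesulergine for 5-HT2C. Values are pKi, given as the mean of at least two determinations, each within 0.2 log unit of the mean.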
# [2] = biological target: T1, 5-hydroxytryptamine receptor 2C (Homo sapiens, UniProt P28335); assay: Binding affinity towards human cloned 5-hydroxytryptamine receptor 2C in HEK293 cells, using [3H]mesulergine as radioligand.; format: cell-based; outline: as §1
# T1 sequence (P28335 whole entry): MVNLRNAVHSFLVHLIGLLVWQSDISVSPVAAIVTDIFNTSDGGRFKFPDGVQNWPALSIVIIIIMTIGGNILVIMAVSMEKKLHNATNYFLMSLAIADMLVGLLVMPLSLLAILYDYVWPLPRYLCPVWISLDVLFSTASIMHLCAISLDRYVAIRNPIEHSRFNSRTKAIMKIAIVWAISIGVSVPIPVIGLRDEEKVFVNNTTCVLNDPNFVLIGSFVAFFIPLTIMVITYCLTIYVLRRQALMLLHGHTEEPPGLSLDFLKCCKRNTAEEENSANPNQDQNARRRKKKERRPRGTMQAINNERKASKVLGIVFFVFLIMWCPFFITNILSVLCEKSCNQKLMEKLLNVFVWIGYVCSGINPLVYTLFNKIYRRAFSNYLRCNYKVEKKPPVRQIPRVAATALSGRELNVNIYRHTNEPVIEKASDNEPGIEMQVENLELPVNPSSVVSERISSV
# [3] = biological target: T2, 5-hydroxytryptamine receptor 2B (Homo sapiens, UniProt P41595); assay: Binding affinities towards human cloned 5-hydroxytryptamine 2B receptor in HEK293 cells using [3H]5-HT as radioligand.; format: cell-based; outline: as §1
# [4] = biological target: T3, Serotonin 2 receptors; 5-HT2a & 5-HT2c (Homo sapiens) (UniProt P28223+P28335); assay: Selectivity index determined from binding affinities of 5-HT2C and 5-HT2A.; format: protein assay
# [5] = biological target: T4, Serotonin receptor (2b and 2c) (Homo sapiens) (UniProt P41595+P28335); assay: Selectivity index determined from the binding affinities of 5-HT2C and 5-HT2B.; format: protein assay
# [6] = biological target: T5, Cytochrome P450 1A2 (Homo sapiens, UniProt P05177); assay: Inhibition of heterologously expressed human cytochrome P450 1A2.; format: ADME
# T5 sequence (P05177 whole entry): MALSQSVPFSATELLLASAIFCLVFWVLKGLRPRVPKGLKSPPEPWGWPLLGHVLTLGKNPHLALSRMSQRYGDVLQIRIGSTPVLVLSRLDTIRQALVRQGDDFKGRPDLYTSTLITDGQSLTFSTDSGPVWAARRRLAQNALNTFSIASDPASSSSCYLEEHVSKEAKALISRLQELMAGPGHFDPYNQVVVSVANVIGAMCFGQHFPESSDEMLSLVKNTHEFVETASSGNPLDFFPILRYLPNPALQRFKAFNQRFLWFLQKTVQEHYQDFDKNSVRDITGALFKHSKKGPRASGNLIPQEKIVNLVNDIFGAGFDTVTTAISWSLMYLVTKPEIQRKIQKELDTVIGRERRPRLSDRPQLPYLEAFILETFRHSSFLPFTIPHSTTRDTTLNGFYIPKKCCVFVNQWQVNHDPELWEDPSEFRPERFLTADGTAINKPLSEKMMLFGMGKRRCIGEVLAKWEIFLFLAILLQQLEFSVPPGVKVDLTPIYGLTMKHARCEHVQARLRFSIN
# Outline: (§2)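 Heterologously expressed human CYP1A2 in an isoform-selective assay. Substrate: caffeine N3-demethylation at 500 µM, at the substrate Km.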
# [7] = system: Rattus norvegicus; assay: Dose required to reverse mCPP induced hypolocomotion in rat after oral administration.; format: functional; settings: read-out: ID50 (the source's name)
# Outline: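 Rat hypolocomotion model. The test compound was given orally, and mCPP was given at 7 mg/kg ip 30 min before the test. ID50 (mg/kg po) is the dose that reverses mCPP-induced hypolocomotion by 50%.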
# [8] = biological target: T2, 5-hydroxytryptamine receptor 2B; assay: Displacement of [3H]5-HT from human 5-hydroxytryptamine 2B receptor expressed in HEK293 cells; format: cell-based; outline: as §1
# [9] = biological target: Cytochrome P450 2C19 (Homo sapiens, UniProt P33261); assay: Inhibition of heterologously expressed human cytochrome P450 2C19; format: ADME
# [10] = biological target: T3, Serotonin 2 receptors; 5-HT2a & 5-HT2c (Homo sapiens); assay: Selectivity index for binding affinities for 5-HT2C and 5-HT2A receptors; format: protein assay
# [11] = biological target: T4, Serotonin receptor (2b and 2c) (Homo sapiens); assay: Selectivity index for binding affinities for 5-HT2C and 5-HT2B receptors; format: protein assay
# [12] = biological target: T5, Cytochrome P450 1A2; assay: Inhibition of heterologously expressed human cytochrome P450 1A2; format: ADME; outline: as §2
# T3 sequence (P28223 whole entry, looked up, one chain of several): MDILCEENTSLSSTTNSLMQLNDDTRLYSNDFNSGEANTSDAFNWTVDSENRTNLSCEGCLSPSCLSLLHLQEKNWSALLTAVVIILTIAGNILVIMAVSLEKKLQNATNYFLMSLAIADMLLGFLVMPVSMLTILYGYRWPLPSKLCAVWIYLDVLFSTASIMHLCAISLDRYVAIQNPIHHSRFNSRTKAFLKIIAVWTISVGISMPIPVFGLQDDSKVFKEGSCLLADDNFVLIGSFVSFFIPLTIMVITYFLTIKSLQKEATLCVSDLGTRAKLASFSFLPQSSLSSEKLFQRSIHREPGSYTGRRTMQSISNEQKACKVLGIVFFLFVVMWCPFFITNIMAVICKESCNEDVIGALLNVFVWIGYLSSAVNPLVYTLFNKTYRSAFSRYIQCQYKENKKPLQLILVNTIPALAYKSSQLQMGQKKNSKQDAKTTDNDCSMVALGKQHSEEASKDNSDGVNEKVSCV
# 5-hydroxytryptamine receptor 2A, sequence (P28223 whole entry): as the sequence (P28223 whole entry, looked up, one chain of several) above
# T2 sequence (P41595 whole entry): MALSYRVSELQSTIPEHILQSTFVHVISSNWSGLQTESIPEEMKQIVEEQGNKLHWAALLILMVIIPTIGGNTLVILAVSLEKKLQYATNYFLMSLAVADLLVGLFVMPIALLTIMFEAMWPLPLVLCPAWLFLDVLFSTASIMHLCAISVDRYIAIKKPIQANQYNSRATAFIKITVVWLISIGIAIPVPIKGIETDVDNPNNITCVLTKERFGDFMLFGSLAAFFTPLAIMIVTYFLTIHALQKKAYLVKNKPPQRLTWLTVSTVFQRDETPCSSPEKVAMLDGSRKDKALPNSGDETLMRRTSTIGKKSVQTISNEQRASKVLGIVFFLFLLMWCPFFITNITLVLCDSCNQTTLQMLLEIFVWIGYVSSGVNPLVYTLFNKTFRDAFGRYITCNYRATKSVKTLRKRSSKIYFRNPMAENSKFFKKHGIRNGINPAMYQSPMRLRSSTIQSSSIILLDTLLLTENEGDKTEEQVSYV
# Cytochrome P450 2C19, sequence (P33261 whole entry): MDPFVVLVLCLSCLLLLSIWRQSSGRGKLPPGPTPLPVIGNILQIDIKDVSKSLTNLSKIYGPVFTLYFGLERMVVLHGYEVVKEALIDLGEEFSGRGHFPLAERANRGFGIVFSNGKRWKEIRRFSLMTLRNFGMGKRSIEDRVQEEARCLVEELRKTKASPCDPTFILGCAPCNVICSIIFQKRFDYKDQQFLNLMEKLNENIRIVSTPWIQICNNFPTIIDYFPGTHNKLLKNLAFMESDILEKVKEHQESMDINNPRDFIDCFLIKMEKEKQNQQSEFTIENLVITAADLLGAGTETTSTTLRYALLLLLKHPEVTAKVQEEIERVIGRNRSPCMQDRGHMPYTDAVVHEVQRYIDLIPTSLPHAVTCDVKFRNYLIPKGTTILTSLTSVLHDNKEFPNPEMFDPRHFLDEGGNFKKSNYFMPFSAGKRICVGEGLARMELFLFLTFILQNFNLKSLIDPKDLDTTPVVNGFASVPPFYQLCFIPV
Structure (SMILES),Ki [1] [nM],Ki [2] [nM],Ki [3] [nM],Selectivity [4],Selectivity [5],IC50 [6] [nM],ED50 [7] [mg/kg],Inhibition [6] [%],Ki [8] [nM],IC50 [9] [nM],Selectivity [10],Selectivity [11],Inhibition [12] [%],inhibition at 1 µM [6] [%]
COc1cc2c(cc1C(F)(F)F)N(C(=O)Nc1ccc(-c3ccncc3)cc1)CC2,> 10000,5.01,12.6,> 2000,3,–,–,–,–,–,–,–,–,–
COc1cc2c(cc1C(F)(F)F)N(C(=O)Nc1ccc(C)c(-c3cccnc3)c1)CC2,5010,1,5.01,5000,5,7000,1.6,–,–,–,–,–,–,–
COc1cc2c(cc1C(F)(F)F)N(C(=O)Nc1ccc(-c3cccnc3)cc1)CC2,3980,15.8,10,250,0.6,–,> 10,–,–,–,–,–,–,–
COc1cc2c(cc1C(F)(F)F)N(C(=O)Nc1cc(-c3cccnc3)ccc1F)CC2,7940,2000,2000,4,1,–,–,–,–,–,–,–,–,–
COc1ccc(NC(=O)N2CCc3cc(OC)c(C(F)(F)F)cc32)cc1-c1cccnc1,200,0.501,15.8,400,30,–,1.2,3,–,–,–,–,–,–
COc1cc2c(cc1C(F)(F)F)N(C(=O)Nc1cc(Br)cc(-c3cccnc3)c1)CC2,> 1000,2,20,> 500,10,7000,5,–,–,–,–,–,–,–
CSc1cc2c(cc1C(F)(F)F)N(C(=O)Nc1cccc(-c3ccncc3)c1)CC2,158,3.16,–,50,8,–,–,–,25.1,–,–,–,–,–
COc1cc2c(cc1C(F)(F)F)N(C(=O)Nc1cccc(-c3cccnc3)c1Cl)CC2,251,10,5.01,25,0.5,–,–,–,–,–,–,–,–,–
COc1cc2c(cc1C(F)(F)F)N(C(=O)Nc1ccc(C)c(-c3cnccc3C)c1)CC2,> 6310,0.316,3.98,> 20000,12,> 100000,1.4,–,–,–,–,–,–,–
Cc1cc2c(cc1Cl)N(C(=O)Nc1ccc(Oc3cccnc3C)nc1)CC2 [SB-242084],–,–,–,–,–,–,–,–,–,> 100000,160,100,–,–
COc1cc2c(cc1C(F)(F)F)N(C(=O)Nc1cc(-c3ccccc3)cc(-c3cccnc3)c1)CC2,631,2.51,15.8,250,6,–,> 5,–,–,–,–,–,–,–
CSc1cc2c(cc1C(F)(F)F)N(C(=O)Nc1cccc(-c3cccnc3)c1)CC2,79.4,1.58,–,50,5,–,–,–,7.94,–,–,–,–,–
COc1cc2c(cc1C(F)(F)F)N(C(=O)Nc1cccc(-c3cccnc3)c1C)CC2,398,25.1,–,16,–,–,–,–,–,–,–,–,–,–
COc1cc2c(cc1C(F)(F)F)N(C(=O)Nc1ccc(Cl)c(-c3cccnc3)c1)CC2,1260,5.01,25.1,250,5,73000,5.5,–,–,–,–,–,–,–
COc1cc2c(cc1C(F)(F)F)N(C(=O)Nc1cc3c(c(-c4cccnc4)c1)OCC3)CC2,251,0.501,7.94,500,16,2000,2,–,–,–,–,–,–,–
COc1cc2c(cc1C(F)(F)F)N(C(=O)Nc1cc(F)c(C)c(-c3cccnc3)c1)CC2,1580,0.631,7.94,1600,13,–,> 5,–,–,–,–,–,–,–

Structure (SMILES),Ki [1] [nM],Ki [2] [nM],Ki [3] [nM],Selectivity [4],Selectivity [5],IC50 [6] [nM],ED50 [7] [mg/kg],Inhibition [6] [%],Ki [8] [nM],IC50 [9] [nM],Selectivity [10],Selectivity [11],Inhibition [12] [%],inhibition at 1 µM [6] [%]
COc1cc2c(cc1C(F)(F)F)N(C(=O)Nc1cccc(-c3cccnc3C)c1)CC2,501,5.01,15.8,100,3,–,> 10,–,–,–,–,–,2,–
COc1cc2c(cc1C(F)(F)F)N(C(=O)Nc1cncc(-c3cccnc3)c1)CC2,63.1,0.794,–,80,12,–,–,77,10,–,–,–,–,–
COc1cc2c(cc1C(F)(F)F)N(C(=O)Nc1cccnc1)CC2,–,–,–,120,–,20,–,–,–,–,–,–,–,–
COc1cc2c(cc1C(F)(F)F)N(C(=O)Nc1cncc(-c3ccccc3)c1)CC2,1580,5.01,–,320,5,2600,> 20,–,25.1,–,–,–,–,–
COc1cc2c(cc1C(F)(F)F)N(C(=O)Nc1ccc(Cl)c(-c3cnccc3C)c1)CC2,> 1000,0.631,–,> 1500,–,11000,1.4,–,–,–,–,–,–,–
COc1cc2c(cc1C(F)(F)F)N(C(=O)Nc1cncc(-c3ccc(F)cc3)c1)CC2,251,6.31,–,40,–,–,10,–,63.1,–,–,–,–,–
CCc1cc(NC(=O)N2CCc3cc(OC)c(C(F)(F)F)cc32)cc(-c2cccnc2)c1,200,0.631,10,320,16,6000,1.2,–,–,–,–,–,–,–
COc1cc2c(cc1C(F)(F)F)N(C(=O)Nc1cncc(-c3cc(F)cc(F)c3)c1)CC2,1260,79.4,–,15,6,–,–,–,501,–,–,–,–,–
COc1cc2c(cc1C(F)(F)F)N(C(=O)Nc1ccc(Oc3cccnc3C)nc1)CC2,794,0.631,50.1,–,–,> 100000,2.8,–,–,–,1300,80,–,–
COc1cc2c(cc1C(F)(F)F)N(C(=O)Nc1ccc(Oc3cccnc3)nc1)CC2,100,1.26,20,80,16,–,0.7,–,–,–,–,–,–,–
COc1cc2c(cc1C(F)(F)F)N(C(=O)Nc1cccc(-c3cccnc3)c1)CC2,200,1,7.94,200,8,4000,0.6,–,–,–,–,–,–,–
COc1cc2c(cc1C(F)(F)F)N(C(=O)Nc1cncc(-c3c(F)cccc3F)c1)CC2,> 10000,25.1,–,> 420,4,–,–,–,100,–,–,–,–,–
COc1cc2c(cc1C(F)(F)F)N(C(=O)Nc1cccc(-c3ccccn3)c1)CC2,501,20,–,25,–,–,–,–,–,–,–,–,–,3
COc1cc2c(cc1C(F)(F)F)N(C(=O)Nc1cccc(-c3cnccc3C)c1)CC2,251,0.631,–,400,–,–,5,–,–,–,–,–,–,8
COc1cc2c(cc1C(F)(F)F)N(C(=O)Nc1cccc(-c3c(C)ccnc3C)c1)CC2,200,2.51,12.6,80,5,–,–,–,–,–,–,–,–,–
COc1cc2c(cc1C(F)(F)F)N(C(=O)Nc1cncc(-c3ccncc3)c1)CC2,63.1,0.631,–,100,16,50000,–,–,10,–,–,–,–,–

# Source: ChEMBL document CHEMBL1132976, “Biarylcarbamoylindolines are novel and selective 5-HT(2C) receptor inverse agonists: identification of 5-methyl-1-[[2-[(2-methyl-3-pyridyl)oxy]- 5-pyridyl]carbamoyl]-6-trifluoromethylindoline (SB-243213) as a potential antidepressant/anxiolytic agent” (J Med Chem, 2000)
